Source: ChEMBL document CHEMBL1143425, “Paradoxical growth effect of caspofungin observed on biofilms and planktonic cells of five different Candida species” (2007)
In brackets after ≈: the same amount, converted by molar mass. Activity calls are given as the source filed them.

Key:
Candida parapsilosis [1] = assay: Antimicrobial activity against Candida parapsilosis BR-A26 grown as planktonic cell after 48 hrs by XTT reduction assay; format: functional; conditions: Lodderomyces parapsilosis
Outline: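 Planktonic broth microdilution followed CLSI M27-A2, with caspofungin dissolved in water. After 48 h, XTT-menadione was added to the wells and plates were kept 1 h at 35°C in the dark. Plates were then centrifuged and supernatant A490 was read. MIC was the lowest concentration giving a 50% decrease in metabolic activity versus drug-free control. Paradoxical growth was defined as ≥20% of control activity above the MIC.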

Candida parapsilosis [2] = assay: Antimicrobial activity against Candida parapsilosis 22019 grown as biofilm after 48 hrs by XTT reduction assay; format: functional; conditions: Lodderomyces parapsilosis, 22019, 48 h
Outline: (§1)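 Isolates were grown on Sabouraud agar (30°C, 24 h), then overnight in RPMI 1640 with MOPS, pH 7.0, at 35°C with shaking. Cells were washed and set to ~1 × 10^7 cells/ml, attached 1.5 h at 37°C, and grown 24 h. Biofilms were then exposed to caspofungin in 10 twofold dilutions (2–1,024 μg/ml) for 48 h at 35°C with shaking. Read-out was XTT-menadione, 1 h, 35°C, dark, A490, cell-free blank subtracted. MIC was the 50% drop in activity versus drug-free control. Tested in duplicate.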

Candida parapsilosis [3] = assay: Effect on morphology in Candida parapsilosis grown as planktonic cells assessed as inhibition of hyphae and pseudohyphae at 16 ug/ml after 48 hrs; format: functional, organism-based
Outline: (§2)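 Cells were taken from caspofungin-containing and drug-free wells of the planktonic broth microdilution test after 48 h. They were examined by light microscopy at ×400.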

Candida albicans [4] = assay: Antimicrobial activity against Candida albicans BR-A7 grown as planktonic cell assessed as paradoxical growth after 48 hrs by XTT reduction assay; format: functional, organism-based
Outline: (§3)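 Planktonic cells were tested by CLSI M27-A2 broth microdilution with caspofungin in water, incubated 48 h. XTT-menadione was added to each well, plates were held 1 h at 35°C in the dark and centrifuged, and supernatant absorbance was read at 490 nm. MIC was defined as 50% decrease in metabolic activity versus drug-free control. PG was defined as ≥20% of control activity at concentrations above MIC.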

Candida parapsilosis [5] = assay: Antimicrobial activity against Candida parapsilosis BR-A29 grown as planktonic cell assessed as concentration producing paradoxical growth after 48 hrs by XTT reduction assay; format: functional
Outline: (§4)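 Planktonic broth microdilution followed CLSI M27-A2, with caspofungin dissolved in water. After 48 h, XTT-menadione was added to each well and plates were incubated 1 h at 35°C in the dark. Cells were pelleted by centrifugation and the supernatant was read at 490 nm. MIC was the lowest concentration giving a 50% drop in metabolic activity versus the drug-free control. PG was ≥20% of drug-free activity above the MIC.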

Candida orthopsilosis [6] = assay: Antimicrobial activity against Candida orthopsilosis BR-A33 grown as planktonic cell after 48 hrs by XTT reduction assay; format: functional; conditions: Lodderomyces orthopsilosis; outline: as §3
Candida albicans [7] = assay: Antimicrobial activity against Candida albicans BR-A1 grown as planktonic cell assessed as paradoxical growth after 48 hrs by XTT reduction assay; format: functional, organism-based; outline: as §3
Candida orthopsilosis [8] = assay: Antimicrobial activity against Candida orthopsilosis BR-A34 grown as planktonic cell after 48 hrs by XTT reduction assay; format: functional; conditions: Lodderomyces orthopsilosis; outline: as §3
Candida metapsilosis [9] = assay: Antimicrobial activity against Candida metapsilosis BR-A42 grown as biofilm assessed as concentration producing paradoxical growth after 48 hrs by XTT reduction assay; format: functional
Outline: (§5)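 Sabouraud-grown cells were shaken overnight (18 h, 120 rpm, 35°C) in RPMI 1640 with MOPS at pH 7.0, then washed and set at ~1 × 10^7 cells/ml. Attachment lasted 1.5 h at 37°C, and growth ran 24 h before challenge. Caspofungin was added in RPMI at 2–1,024 μg/ml (10 doublings) for 48 h at 35°C with shaking. XTT-menadione was read at 490 nm after 1 h at 35°C in the dark, with blank wells subtracted. MIC was taken as 50% reduction versus drug-free wells, and PG as >50% of control above MIC. Assays were run in duplicate.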

Candida orthopsilosis [10] = assay: Effect on morphology in Candida orthopsilosis grown as biofilm assessed as inhibition of hyphae and pseudohyphae at 32 ug/ml after 48 hrs; format: functional, organism-based
Outline: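 Biofilms formed in RPMI 1640 wells were exposed to caspofungin for 48 h and compared with drug-free control wells. Wells were examined in the plate under an inverted light microscope at ×200 and photographed.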

Candida parapsilosis [11] = assay: Antimicrobial activity against Candida parapsilosis BR-A26 grown as planktonic cell assessed as concentration producing paradoxical growth after 48 hrs by XTT reduction assay; format: functional; outline: as §4
Candida tropicalis [12] = assay: Antimicrobial activity against Candida tropicalis BR-A20 grown as biofilm after 48 hrs by XTT reduction assay; format: functional; outline: as §1
Candida parapsilosis [13] = assay: Antimicrobial activity against Candida parapsilosis BR-A27 grown as biofilm assessed as paradoxical growth after 48 hrs by XTT reduction assay; format: functional, organism-based
Outline: (§6)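 Clinical isolates were grown overnight (18 h, 35°C, 120 rpm) in RPMI 1640 with MOPS, pH 7.0, then washed and set to ~1 × 10^7 cells/ml. Cells attached for 1.5 h at 37°C, 75 rpm, then biofilms grew 24 h. Caspofungin was given as doubling dilutions of 2–1,024 μg/ml for 48 h at 35°C, 75 rpm. Read-out was XTT-menadione in PBS, 1 h at 35°C in the dark, A490, cell-free blank subtracted. MIC was a 50% drop in activity versus drug-free; PG was >50% of control above MIC. Run in duplicate.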

Candida orthopsilosis [14] = assay: Antimicrobial activity against Candida orthopsilosis BR-A32 grown as planktonic cell assessed as paradoxical growth after 48 hrs by XTT reduction assay; format: functional, organism-based; outline: as §3
Candida metapsilosis [15] = assay: Antimicrobial activity against Candida metapsilosis BR-A40 grown as planktonic cell assessed as paradoxical growth after 48 hrs by XTT reduction assay; format: functional, organism-based; outline: as §3
Candida tropicalis [16] = assay: Effect on morphology in Candida tropicalis grown as planktonic cells assessed as rounding and clumping at 8 ug/ml after 48 hrs; format: functional, organism-based
Outline: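 Clinical isolates were tested by CLSI M27-A2 broth microdilution with caspofungin dissolved in sterile water. After 48 h incubation, cells were taken from drug-containing and drug-free control wells. They were examined by light microscopy at ×400 for hyphae or pseudohyphae, rounding or clumping, and enlarged globose cells.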

Candida orthopsilosis [17] = assay: Antimicrobial activity against Candida orthopsilosis BR-A35 grown as planktonic cell assessed as paradoxical growth after 48 hrs by XTT reduction assay; format: functional, organism-based; outline: as §3
Candida albicans [18] = assay: Effect on morphology in Candida albicans grown as planktonic cells assessed as rounding and clumping at 16 ug/ml after 48 hrs; format: functional, organism-based; outline: as §2
Candida albicans [19] = assay: Antimicrobial activity against Candida albicans BR-A4 grown as planktonic cell assessed as paradoxical growth after 48 hrs by XTT reduction assay; format: functional, organism-based; outline: as §3
Candida tropicalis [20] = assay: Antimicrobial activity against Candida tropicalis BR-A20 grown as biofilm assessed as concentration producing paradoxical growth after 48 hrs by XTT reduction assay; format: functional; outline: as §6
Candida parapsilosis [21] = assay: Antimicrobial activity against Candida parapsilosis BR-A28 grown as planktonic cell assessed as paradoxical growth after 48 hrs by XTT reduction assay; format: functional, organism-based; outline: as §4
Candida metapsilosis [22] = assay: Antimicrobial activity against Candida metapsilosis BR-A44 grown as biofilm assessed as concentration producing paradoxical growth after 48 hrs by XTT reduction assay; format: functional; outline: as §5
Candida tropicalis [23] = assay: Antimicrobial activity against Candida tropicalis BR-A24 grown as planktonic cell assessed as paradoxical growth after 48 hrs by XTT reduction assay; format: functional, organism-based; outline: as §4
Candida parapsilosis [24] = assay: Antimicrobial activity against Candida parapsilosis BR-A28 grown as biofilm after 48 hrs by XTT reduction assay; format: functional; conditions: Lodderomyces parapsilosis; outline: as §1

Question: `CC[C@H](C)C[C@H](C)CCCCCCCCC(=O)N[C@H]1C[C@@H](O)[C@@H](NCCN)NC(=O)[C@@H]2[C@@H](O)CCN2C(=O)[C@H]([C@H](O)CCN)NC(=O)[C@H]([C@H](O)[C@@H](O)c2ccc(O)cc2)NC(=O)[C@@H]2C[C@@H](O)CN2C(=O)[C@H]([C@@H](C)O)NC1=O` [CASPOFUNGIN] was tested. Which MIC (Candida parapsilosis [1]) did it give?
Answer: 2 µg/mL (≈ 1.83 µM)

Question: And the MIC (Candida parapsilosis [2])?
Answer: 2 µg/mL (≈ 1.83 µM)

Question: And the Activity (Candida parapsilosis [3])?
Answer: Active

Question: What about the Activity (Candida albicans [4]) of the same compound?
Answer: Active

Question: And the Activity (Candida parapsilosis [5])?
Answer: 32 µg/mL

Question: What about the MIC (Candida orthopsilosis [6]) of the same compound?
Answer: 1 µg/mL (≈ 0.915 µM)

Question: And the Activity (Candida albicans [7])?
Answer: Active

Question: And the MIC (Candida orthopsilosis [8])?
Answer: 1 µg/mL (≈ 0.915 µM)

Question: And the Activity (Candida metapsilosis [9])?
Answer: 32 µg/mL

Question: What about the Activity (Candida orthopsilosis [10]) of the same compound?
Answer: Active

Question: What about the Activity (Candida parapsilosis [11]) of the same compound?
Answer: 16 µg/mL

Question: And the MIC (Candida tropicalis [12])?
Answer: 2 µg/mL (≈ 1.83 µM)

Question: What about the Activity (Candida parapsilosis [13]) of the same compound?
Answer: Active

Question: What about the Activity (Candida orthopsilosis [14]) of the same compound?
Answer: inactive

Question: And the Activity (Candida metapsilosis [15])?
Answer: inactive

Question: And the Activity (Candida tropicalis [16])?
Answer: Active

Question: And the Activity (Candida orthopsilosis [17])?
Answer: inactive

Question: And the Activity (Candida albicans [18])?
Answer: Active

Question: What about the Activity (Candida albicans [19]) of the same compound?
Answer: Active

Question: What about the Activity (Candida tropicalis [20]) of the same compound?
Answer: 8 µg/mL

Question: And the Activity (Candida parapsilosis [21])?
Answer: inactive

Question: What about the Activity (Candida metapsilosis [22]) of the same compound?
Answer: 16 µg/mL

Question: And the Activity (Candida tropicalis [23])?
Answer: Active

Question: What about the MIC (Candida parapsilosis [24]) of the same compound?
Answer: 2 µg/mL (≈ 1.83 µM)
